Experimental data from the EternaBench riboswitch data.

Test system: MS2 coat protein
Test: apparent Kd, MS2 coat protein; higher = weaker binding; RNA-MaP array; FMN 200 µM where present
How it was run: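 Stalled E. coli RNA polymerase transcribed each design on Illumina sequencing-chip clusters. The clusters were titrated with SNAP-549-labelled MS2 coat protein, starting at 0.7 or 1.5 nM and doubling up to 3 µM, first without ligand and then with constant ligand, in 100 mM Tris-HCl pH 7.5, 80 mM KCl, 4 mM MgCl2, BSA, DTT, yeast tRNA and Tween-20. Green signal was normalised to red-channel RNA signal and to the control-cluster median Fmax. The apparent Kd is the median of filtered binding-curve fits made for each cluster.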

[1] = designed as: ON switch for flavin mononucleotide, no ligand
[2] = ligand present: flavin mononucleotide, designed as: ON switch for flavin mononucleotide
[3] = designed as: OFF switch for flavin mononucleotide, no ligand
[4] = ligand present: flavin mononucleotide, designed as: OFF switch for flavin mononucleotide

| Sequence | apparent Kd [1] | apparent Kd [2] | apparent Kd [3] | apparent Kd [4] |
| --- | --- | --- | --- | --- |
| CGUUUAUAUCGAGGAUAUAAGUCUAGGACAUGAGGAUCACCCAUGUAUGUCUUAGAAGGCGAUAUAAACAGCCUGUUACAGGCA | 35.3 nM | 6.96 nM | – | – |
| CUAAAUCAUGUAGGAUAUGCAUGGCGAAGCUACGCAGAAGGACAUGAGGAUCACCCAUGUCUCUCCGUCUGCGAACAGACGGAG | – | – | 19.6 nM | 104 nM |
| CUAAUGAGUGCGAGCUGACACAUGAGGAUCACCCAUGUAACACAGGAUAUCUGUCAAGGCGUGAAAGAGAAGGGUGGUCGGAAA | 142 nM | 263 nM | – | – |
| CUAGACUUAUCAGGAUAUCAUCGCGUGGAUUAACCCUGUGAUUACAUGAGGAUCACCCAUGUGCUUGAGAAGGGAUUACUAUUU | – | – | 28.8 nM | 114 nM |
| CUAGCUAUCGGAGGAUAUUCAUACCGGAAACGGACAUGAGGAUCACCCAUGUGCGGAAACGCUUGGGAGAAGGCCGAUAGCUAG | 210 nM | 18.9 nM | – | – |
| CUAGCUAUCGGAGGAUAUUCAUACCGGAAACGGACAUGAGGAUCACCCAUGUGGCGAAAGCCAUGGGAGAAGGCCGAUAGCUAG | 1640 nM | 133 nM | – | – |
| CUAUGUUAGCAGGAUAUGCCAUUAUUCCUUUUCGCAGAAGGGCUUACAUGAGGAUCACCCAUGUUACAUUUCUU | – | – | 12.4 nM | 17.6 nM |
| CUAUUGGUAACAGGAUAUAUGAGUCCUACAUGAGGAUCACCCAUGUAGGUGAUCAAACGUGAUUAGUAGAAGGGUUACCAAUAG | 15.6 nM | 7.77 nM | – | – |
| CUAUUUAAUGCCUCAUGUACAUGAGGAUCACCCAUGUUAACUUAGGAUAUAUUUAUAUUGAUAGAGUAGAAGGAAGUACUAUUU | – | – | 25.4 nM | 27.3 nM |
| CUCAAACAUGAGGAUCACCCAUGUGUUGUCAUGGGAGGAUAUCCCAGUUCGUUGUCGUCGGGAGAAGGCCUAUGUC | 65 nM | 29.3 nM | – | – |
| CUCAAACAUGAGGAUCACCCAUGUGUUGUCGUGGGAGGAUAUCCCAGUUCGGUGGCGUCGGGAGAAGGCCUAUGUC | 141 nM | 64.7 nM | – | – |
| CUCAGCUCGUCAGGAUAUACGUCACUGCUUCGGCAGUGUGGUAAGAUCACAUGAGGAUCACCCAUGUAGAAGGGACGAGCUGAC | – | – | 12.7 nM | 316 nM |
| CUCAUCCUUACAGGCUGAGACAUGAGGAUCACCCAUGUAGGGAGAAGGGAGUUGGGCAUCUUGACUCAGGAUAUCCCGAAAGAC | 733 nM | 83.7 nM | – | – |
| CUCCGACAUGUAGGAUAUGCGUGGCGAAGCUAUGCAGAAGGACAUGAGGAUCACCCAUGUCUUUCCGUCUGCGUACAGACGGAG | – | – | 17.4 nM | 57.3 nM |
| CUCCUCGAAGGAUAUACUGUGGAUCAUAAGUCAGGGAGGUUACAUGAGGAUCACCCAUGUAGAAGGUCGAGGUG | – | – | 67.2 nM | 428 nM |
| CUCCUGUAAGGAUAUCUGACAAGUGACGAAAGUCACAGUUCAGAGAAGGUACAUGAGGAUCACCCAUGUAGAAC | – | – | 32.2 nM | 139 nM |
| CUCUCACAGUCAGGAUAUGACGCGGAACAUGAGGAUCACCCAUGUGACGUCCCUCCAUGUACCCGUCAGAAGGGAUUAAUGGAC | – | – | 720 nM | 480 nM |
| CUCUGACAUGAGGAUCACCCAUGUGAGGAUAUGAUGCAGCAGUGGUCUACGCUGUGCAUCAGAAGGCACAUGUG | – | – | 101 nM | 33.4 nM |
| CUCUUUGUUGAGGAUAUGCACCAGCUCACUGACGCAGAAGGCGACACAUGAGGAUCACCCAUGUCAGUUCGCGU | – | – | 17.4 nM | 21.5 nM |
| CUGACGUUUGAAGGAUAUGACAUGUUGAAGCGUAUUGACAGCCCUGCACAUGAGGAUCACCCAUGUCAGAAGGUCAACCGUUGA | – | – | 7.11 nM | 20.3 nM |
| CUGAGCAAUGUAGGAUAUCGACUGGAAUACAGUCGAGAAGGACAUGAGGAUCACCCAUGUAAAUGAGUGAAUAAUAAAGCUCAG | – | – | 735 nM | 345 nM |

| Sequence | apparent Kd [1] | apparent Kd [2] | apparent Kd [3] | apparent Kd [4] |
| --- | --- | --- | --- | --- |
| CUGAGCUGAGGAUAUACAUGAGGAUCACCCAUGUGUUCCAGCUUGGGUACAGGCACAUGUAGAAGGCAGUUCGG | – | – | 55.1 nM | 21.4 nM |
| CUGAGUAGUCAGGAUAUGUGGUACAAAAGUACUGCAGAAGGGAUUACAUGAGGAUCACCCAUGUUUUCUUCAUG | – | – | – | 125 nM |
| CUGAUGUGAGGAUAUCGGGCUACGGCCAGGCCGCUAGCAUUCGAGAAGGCACAUGAGGAUCACCCAUGUGAGAA | – | – | 25.4 nM | 39.8 nM |
| CUGCCUUAUGUAGGAUAUGCAUAGCAUUGCUAUGCAGAAGGACAUGAGGAUCACCCAUGUAUGUAAUCAAUACAUAUCUGGCAG | – | – | 20.4 nM | 119 nM |
| CUGCGGUAGGAGAAGGACGGCGGGUUCUUUUCGUACAUGAGGAUCACCCAUGUAGGAUAUCCUACCUCAGGCGGCCUACUACAG | – | – | 5.89 nM | 7.42 nM |
| CUGGUUGUCGAGGAUAUGUCCCGGCUCGCUGACGCAGAAGGCGACACAUGAGGAUCACCCAUGUCGGUUCGCGU | – | – | 20.1 nM | 21.8 nM |
| CUGGUUGUCGUAGGAUAUGUAGGAUAUUCCUACAUGAGGAUCACCCAUGUUCGCAUGGAAGAAGGACAGAAGGACGAUGACCAA | 1160 nM | 8.77 nM | – | – |
| CUGUGACGGUGCGCAAGUGGACGGAGAAGGCACACAUGAGGAUCACCCAUGUGAGCCUGCUAUUGUGAGGAUAUCCGUUCGUAC | – | – | 5.52 nM | 7.02 nM |
| CUGUGACGGUGCGCAAGUGGACGGAGAAGGGACACAUGAGGAUCACCCAUGUGGGCCUGCUAUUGUCAGGAUAUCCGUUCGUAC | – | – | 6.26 nM | 6.62 nM |
| CUGUGACGGUGCGCAAGUGGACGUAGAAGGCUCACAUGAGGAUCACCCAUGUGGGCCUGCGAGUGAGAGGAUAUACGUUCGUGC | – | – | 5.28 nM | 5.56 nM |
| CUGUGACGGUGCGCAUGUGGACGGAGAAGGCAGACAUGAGGAUCACCCAUGUGAGCCUGCUAUUCUGAGGAUAUCCGUUCGCAC | – | – | 31.8 nM | 192 nM |
| CUGUUAUAGGUCCAGAAUUACAACAUGAGGAUCACCCAUGUGCAGGAUAUCGGGAUAAUAAACGACGAGAAGGGCAUAGUCACG | – | – | 16.9 nM | 24.5 nM |
| CUGUUAUAGGUCCAGAAUUACAACAUGAGGAUCACCCAUGUGCAGGAUAUCGGGUUAAUAAACGACGAGAAGGGCAUAGUCACG | – | – | 35.6 nM | 104 nM |
| CUUACACAUGAGGAUCACCCAUGUGAGGAUAUGCGUACGUUGUCCGUAGGCGACGUGCGCAGAAGGCGCUUGGU | – | – | 61.6 nM | 62 nM |
| CUUAUGUGAGGAUAUGUACAGAAAAAACUGGGUGUAACUGUACAGAAGGCACAUGAGGAUCACCCAUGUGCAUU | – | – | 59.9 nM | 57.1 nM |
| CUUCAGUCAGGAUAUGUUAAUCUCGCCACUCGGCGAGCCGGACAGAAGGGACAUGAGGAUCACCCAUGUUAAAA | – | – | 37.6 nM | 22.2 nM |
| CUUCGACAUGAGGAUCACCCAUGUCAGGAUAUUGUGUAUCGGGUUUUUUACGGAAAGGCAAGAAGGGAUGUGUG | – | – | 29.7 nM | 24.8 nM |
| CUUUAACUACAAUUACAUGAGGAUCACCCAUGUUUUGGGAUGCAGGAUAUGUGGUAUAUUAAUUAACAGAAGGGCAAUAAUUAA | 40.7 nM | 38.9 nM | – | – |
| CUUUCGUGAGGAUAUCAGUAGUAAAUAAAUAAAAUUACUACUGAGAAGGCACAUGAGGAUCACCCAUGUUCCUU | – | – | 11.8 nM | 18.5 nM |
| CUUUCGUGAGGAUAUGUGGCUUCGAUCGUGAGAUCGAAGCUACAGAAGGCACAUGAGGAUCACCCAUGUUCCUC | – | – | 38.5 nM | 544 nM |
| CUUUUGUGAGGAUAUCAGUAGUAAAAUAAUAAAAUAACUACUGAGAAGGCACAUGAGGAUCACCCAUGUUCCUC | – | – | 32.5 nM | 161 nM |
